The results in this text go back to ChEMBL document CHEMBL1145451, “Discovery of isonicotinamide derived beta-secretase inhibitors: in vivo reduction of beta-amyloid” (J Med Chem, 2007).

Molecules are shown by their SMILES.

For data set [1], the target named is T1, Beta-secretase 1 (Homo sapiens, UniProt P56817). As to the kind of experiment: Inhibition of BACE1 by ECL assay.
Data set [2] can be described thus: Drug level in APP-YAC mouse brain at 20 mg/kg, iv after 30 mins. The class given is ADME, organism-based. Also noted: dose 20 mg/kg, route intravenous. To be noted: read-out: Drug uptake. In short, it runs like this: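 Brain penetration: brain concentration in mice measured 30 min after a 20 mg/kg i.v. dose, n of 3, reported in nM.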
The target in data set [3] is T1, Beta-secretase 1. As to the kind of experiment: Inhibition of BACE1 assessed as effect on soluble APPbeta N-terminal fragment secretion in HEK293T cells. The class given is cell-based, HEK-293T.
For the next data set, the system named is LLC-PK1. The data set is described as follows: Ratio of permeability from basolateral to apical over apical to basolateral side in LLC-PK1 cells transfected with MDR1 by PGP assay. The class given is ADME, cell-based. To be noted: human.
A short description of data set [4]: Ratio of drug level in APP-YAC mouse brain to IC50 for BACE1 in HEK293T cells. To be noted: hek-293t. In kind it is ADME, cell-based.
Data set [5] can be described thus: Volume of distribution in rat at 2 mg/kg, iv. In kind it is ADME, organism-based. Also noted: dose 2 mg/kg, route intravenous. The note with it: in vivo, read-out: Vdss.
Data set [6] can be described thus: Cmax in rat at 10 mg/kg, po. The class given is ADME, organism-based. More on the design: dose 10 mg/kg, route oral. To be noted: in vivo.
In a further data set the test system is Rattus norvegicus. As to the kind of experiment: Plasma clearance in rat at 2 mg/kg, iv. In kind it is ADME, organism-based. The note with it: in vivo. More on the design: dose 2 mg/kg, route intravenous.
Data set [7] in a line: Oral bioavailability in rat. In kind it is ADME, organism-based. To be noted: in vivo.
A short description of data set [8]: Drug level in APP-YAC mouse brain at 50 mg/kg, iv after 0.5 hrs. Also noted: dose 50 mg/kg, route intravenous. To be noted: read-out: Drug uptake. In kind it is ADME, organism-based. In short, it runs like this:
(§1)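 Time course: transgenic mice expressing human WT APP from a yeast artificial chromosome given a 50 mg/kg i.v. bolus; brain drug concentration measured at 0.5, 1.5, 3 and 4.5 h post-dose.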

The next data set relates to Mus musculus. As to the kind of experiment: Reduction of beta amyloid protein 40 level in transgenic APP-YAC mouse at 50 mg/kg, iv after 3 hrs relative to control. The class given is functional. More on the design: scale not given: the % may be the effect or the level left. Summed up:
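APP-YAC mice (human WT APP on a yeast artificial chromosome) given i.v. bolus; brain Aβ40 measured at 0.5–4.5 h (time course, 50 mg/kg) and at 3.0 h across 6.25–50 mg/kg; reduction relative to vehicle-treated animals, Tukey-Kramer HSD statistics; γ-secretase inhibitor as positive control.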

Data set [9] has as its system Brain. As to the kind of experiment: Drug level in APP-YAC mouse brain at 50 mg/kg, iv. More on the design: dose 50 mg/kg, route intravenous. The note with it: in vivo, read-out: Drug uptake. The class given is ADME, organism-based. Summed up:
(§2)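 Dose response: APP-YAC transgenic mice given i.v. bolus doses of 6.25, 12.5, 25 or 50 mg/kg; brain drug concentration determined 3.0 h post-dose.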

The test system of data set [10] is Brain. As to the kind of experiment: Drug level in APP-YAC mouse brain at 25 mg/kg, iv. The class given is ADME, organism-based. Also noted: dose 25 mg/kg, route intravenous. To be noted: in vivo, read-out: Drug uptake. Summed up:
as §2

Data set [11] in a line: Drug level in APP-YAC mouse brain at 50 mg/kg, iv after 4.5 hrs. The class given is ADME, organism-based. Also noted: dose 50 mg/kg, route intravenous. The note with it: read-out: Drug uptake. In short, it runs like this: as §1
The nature of data set [12]: Half life in rat at 2 mg/kg, iv. To be noted: in vivo.

T1 sequence (P56817 whole entry): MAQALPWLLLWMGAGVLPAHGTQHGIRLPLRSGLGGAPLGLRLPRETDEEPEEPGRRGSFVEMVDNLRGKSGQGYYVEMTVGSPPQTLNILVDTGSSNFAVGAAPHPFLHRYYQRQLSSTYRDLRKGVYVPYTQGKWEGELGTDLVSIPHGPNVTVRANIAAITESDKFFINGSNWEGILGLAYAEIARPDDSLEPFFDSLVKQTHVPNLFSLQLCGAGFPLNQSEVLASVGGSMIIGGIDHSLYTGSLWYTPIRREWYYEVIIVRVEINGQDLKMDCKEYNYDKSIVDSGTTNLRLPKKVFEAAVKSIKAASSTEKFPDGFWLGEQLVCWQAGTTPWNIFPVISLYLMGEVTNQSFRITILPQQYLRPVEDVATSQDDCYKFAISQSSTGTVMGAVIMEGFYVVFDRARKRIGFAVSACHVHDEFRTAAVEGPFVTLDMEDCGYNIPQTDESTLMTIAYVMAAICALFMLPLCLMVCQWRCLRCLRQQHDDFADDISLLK

The IC50 is the concentration needed to halve the response being measured. With `CCCN(CC1CC1)c1cc(C(=O)N[C@H](CO)Cc2ccccc2)cc(N(C)S(=O)(=O)C(C)C)n1`, the IC50 against Beta-secretase 1 [1] was 350 nM; at Beta-secretase 1 [3], > 20000 nM. In addition, the concentration at 0.5 h in data set [2] stood at 1400 nM. The Ratio with LLC-PK1 is on record as 3.6; in [4], < 0.07.
Broadly, the Cmax is the peak of the concentration-time curve. As usually defined, the clearance is the rate of elimination divided by the concentration. A word on the bioavailability: it is the share of a dose that reaches the circulation, judged against a reference dose that is usually intravenous. Take `CC(C)S(=O)(=O)N(C)c1cc(C(=O)N[C@@H](Cc2ccccc2)[C@@H](N)CF)cc(N(C)C[C@H]2C[C@@H]2C)n1`: the IC50 against Beta-secretase 1 [1] is 18 nM; at Beta-secretase 1 [3], 910 nM. Also, in [5], the Vd stood at 4.2 L/kg. Moreover, in data set [6], the peak concentration (Cmax) was 200 nM. In the data set with Rattus norvegicus, the clearance was found to be 59.1 mL/min/kg. Moreover, the bioavailability in data set [7] came to 8%. In addition, the Ratio in the data set with LLC-PK1 was 4.8; in data set [4], 3.4.
As a reminder, the half-life is the time needed for the level to fall by half in the phase considered. For `CC(C)S(=O)(=O)N(C)c1cc(C(=O)N[C@@H](Cc2ccccc2)[C@@H](N)CF)cc(NC[C@H]2C[C@@H]2C)n1`, the concentration at 0.5 h in data set [8] worked out at 5800 nM. The compound further had an Activity in the data set with Mus musculus of 34%. The concentration came out at 1900 nM with Brain [9] and 700 nM in the data set on Brain [10]. Besides, the values for the IC50 against Beta-secretase 1 [1] and on Beta-secretase 1 [3] were 2 nM and 49 nM, respectively. The Vd in [5] came out at 3.9 L/kg. Also, the concentration at 4.5 h in data set [11] was found to be 700 nM. Besides, in data set [12], the half-life is 1.6 h. This compound showed a peak concentration (Cmax) in [6] of 300 nM. Besides, the clearance in the data set with Rattus norvegicus worked out at 45.8 mL/min/kg. The bioavailability in data set [7] was determined as 13%. Moreover, the values for the Ratio (with LLC-PK1; in data set [4]) were > 50 and 11.4, respectively.
`CN(c1cc(C(=O)N[C@H](CO)Cc2cc(F)cc(F)c2)cc(NCC2CC2)n1)S(C)(=O)=O` yielded an IC50 at Beta-secretase 1 [1] of 1100 nM.
With `CC1CC1CNc1cc(C(=O)N[C@@H](Cc2ccccc2)[C@@H](N)CF)cc(N(C)S(=O)(=O)C(C)C)n1` (mixture of isomers), the concentration at 0.5 h in data set [2] is 560 nM.
On to `CC1CC1CN(C)c1cc(C(=O)N[C@@H](Cc2cc(F)cc(F)c2)[C@@H](N)CF)cc(N(C)S(=O)(=O)C(C)C)n1` (mixture of isomers), for which, in data set [2], the concentration at 0.5 h was 3080 nM.
As to `CC(C)S(=O)(=O)N(C)c1cc(C(=O)N[C@H](CO)Cc2cc(F)cc(F)c2)cc(NC[C@H]2C[C@@H]2C)n1`, the IC50 against Beta-secretase 1 [1] was 14 nM; on Beta-secretase 1 [3], > 20000 nM.
